Blank lines part the entries; values can stand above or below the compound they belong to. Activity calls are given as the source filed them. The calls are words filed in the database; no cut-off is given here.
Tests used:
RAW264.7 [1] = experiment: Antiinflammatory activity in mouse RAW264.7 cells assessed as inhibition of LPS-induced IL6 release at 10 uM incubated for 2 hrs prior to LPS-challenge measured after 22 hrs by ELISA relative to LPS-treated control; format: functional
How it was run: (§1)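 Pretreated with compound or DMSO vehicle for 2 h (screen at 10 µM; dose series 1, 5, 10 µM), then LPS 0.5 µg/mL for 22 h. Medium IL-6 measured by ELISA, normalized to cellular total protein, expressed as % of LPS control. Mean ± SE of 3–6 independent experiments.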

Mus musculus [2] = experiment: Antiinflammatory activity in C57BL/6 mouse assessed as protection against LPS-induced septic death by measuring survival at 15 mg/kg, ip administered 15 mins prior to LPS challenge measured after 7 days relative to vehicle-treated control; format: functional; conditions: route intraperitoneal
How it was run: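 Male C57BL/6 mice (18–22 g), n = 10 per group, given compound ip 15 min before LPS (20 mg/kg, iv). Compound at 2 mg/mL in water with macrogol 15 hydroxystearate (5–10% final) ± medium-chain triglycerides (0.5–2% final), dissolved at 37 °C. Vehicle was 10% solubilizer plus 2% MCT. Survival and body weight recorded every 24 h for 7 days.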

MPM [3] = experiment: Inhibition of NFkappaB activation in ICR mouse MPM cells assessed as inhibition of LPS-induced IkappaB degradation incubated for 2 hrs prior to LPS-challenge measured after 1 hr by Western blot analysis; format: cell-based
How it was run: (§2)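 Primary peritoneal macrophages from ICR mice plated at 1.2 × 10⁶/plate overnight. Pretreated with DMSO or compound for 2 h, then LPS 10 ng/mL for 1 h. Cells lysed; 40–60 µg lysate run on 10% SDS-PAGE and blotted to nitrocellulose. Blocked in TBS pH 7.6 with 0.05% Tween 20 and 5% milk. Probed for IκB, p-JNK, p-ERK, p-p38 against GAPDH or the total protein. Detection by HRP secondary and ECL. Optical density given as % of control.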

MPM [4] = experiment: Inhibition of NFkappaB activation in ICR mouse MPM cells assessed as inhibition of LPS-induced IkappaB degradation at 10 uM incubated for 2 hrs prior to LPS-challenge measured after 1 hr by Western blot analysis; format: cell-based; how it was run: as §2
RAW264.7 [5] = experiment: Antiinflammatory activity in mouse RAW264.7 cells assessed as inhibition of LPS-induced IL6 release incubated for 2 hrs prior to LPS-challenge measured after 22 hrs by ELISA; format: functional, cell-based; how it was run: as §1
MPM [6] = experiment: Inhibition of LPS-induced ERK phosphorylation in ICR mouse MPM cells incubated for 2 hrs prior to LPS-challenge measured after 1 hr by Western blot analysis; format: cell-based; how it was run: as §2
RAW264.7 [7] = experiment: Cytotoxicity against mouse RAW264.7 cells; format: cell-based
Mus musculus [8] = experiment: Toxicity in C57BL/6 mouse assessed as decrease in body weight at 20 mg/kg, ip after 3 days; format: organism-based; set-up: dose 20 mg/kg, route intraperitoneal; conditions: in vivo, 72 h
How it was run: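 Male C57BL/6 mice (18–22 g) given compound ip at 20 mg/kg, prepared at 2 mg/mL in water with macrogol 15 hydroxystearate (5–10%) ± MCT (0.5–2%). Vehicle was 10% solubilizer with 2% MCT. LPS 20 mg/kg iv given 15 min later. Body weight and survival recorded every 24 h for 7 days; n = 10 per group.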

MPM [9] = experiment: Inhibition of LPS-induced ERK phosphorylation in ICR mouse MPM cells at 10 uM incubated for 2 hrs prior to LPS-challenge measured after 1 hr by Western blot analysis; format: cell-based; how it was run: as §2
[10] = target: MAP kinase p38 (Mus musculus) (UniProt P47811+O08911+Q9WUI1+Q9Z1B7); experiment: Inhibition of LPS-induced p38 phosphorylation in ICR mouse MPM cells at 10 uM incubated for 2 hrs prior to LPS-challenge measured after 1 hr by Western blot analysis; format: cell-based; how it was run: as §2
MPM [11] = experiment: Inhibition of LPS-induced JNK phosphorylation in ICR mouse MPM cells at 10 uM incubated for 2 hrs prior to LPS-challenge measured after 1 hr by Western blot analysis; format: cell-based; how it was run: as §2
MPM [12] = experiment: Inhibition of LPS-induced JNK phosphorylation in ICR mouse MPM cells incubated for 2 hrs prior to LPS-challenge measured after 1 hr by Western blot analysis; format: cell-based; how it was run: as §2

SMILES: O=C1/C(=C/c2ccc(O)c(O)c2)CC/C1=C\c1ccc(O)c(O)c1
inhibition (RAW264.7 [1]): Active

SMILES: O=C(/C=C/c1ccc(O)c(O)c1)/C=C/c1ccc(O)c(O)c1
inhibition (RAW264.7 [1]): Active

SMILES: O=C1/C(=C/c2ccc(O)c(O)c2)CCC/C1=C\c1ccc(O)c(O)c1
inhibition (RAW264.7 [1]): Active

SMILES: COc1cc(/C=C2\CNC/C(=C\c3cc(OC)c(OC)c(OC)c3)C2=O)cc(OC)c1OC
Activity (Mus musculus [2]): 80%
inhibition (MPM [3]): Dose-dependent effect
inhibition (MPM [4]): Active
IC50 (RAW264.7 [5]): < 1000 nM
inhibition (RAW264.7 [5]): Dose-dependent effect
inhibition (MPM [6]): Dose-dependent effect
inhibition at 10 µM (RAW264.7 [1]): 96%
Activity (RAW264.7 [7]): Non-toxic
Activity (Mus musculus [8]): Toxic
inhibition (MPM [9]): Active

SMILES: CN1C/C(=C\c2ccccc2F)C(=O)/C(=C/c2ccccc2F)C1
inhibition (RAW264.7 [1]): Active

SMILES: COc1ccc(/C=C2\CN(C)C/C(=C\c3ccc(OC)c(OC)c3)C2=O)cc1OC
inhibition at 10 µM (RAW264.7 [1]): 90%

inhibition [10]: inactive
SMILES: O=C1/C(=C/c2ccc(O)cc2)CNC/C1=C\c1ccc(O)cc1

SMILES: CN1C/C(=C\c2ccc(F)cc2)C(=O)/C(=C/c2ccc(F)cc2)C1
inhibition (RAW264.7 [1]): Active

inhibition [10]: inactive
IC50 (RAW264.7 [5]): 2040 nM
SMILES: CCCN1C/C(=C\c2ccc(OC)c(OC)c2)C(=O)/C(=C/c2ccc(OC)c(OC)c2)C1
inhibition (MPM [4]): inactive
inhibition (RAW264.7 [5]): Dose-dependent effect
inhibition at 10 µM (RAW264.7 [1]): 90%
inhibition (MPM [11]): inactive
Activity (RAW264.7 [7]): Non-toxic
inhibition (MPM [9]): inactive

IC50 (RAW264.7 [5]): 4190 nM
SMILES: O=C1/C(=C/c2cccc(O)c2)CNC/C1=C\c1cccc(O)c1
inhibition (RAW264.7 [5]): Dose-dependent effect
Activity (RAW264.7 [7]): Non-toxic

SMILES: CCN1C/C(=C\c2ccccc2Br)C(=O)/C(=C/c2ccccc2Br)C1
inhibition (RAW264.7 [1]): Active

SMILES: CCCN1C/C(=C\c2ccccc2Cl)C(=O)/C(=C/c2ccccc2Cl)C1
inhibition (RAW264.7 [1]): Active

SMILES: COc1ccc(/C=C2\CNC/C(=C\c3ccc(OC)c(OC)c3)C2=O)cc1OC
inhibition (MPM [12]): Dose-dependent effect
Activity (Mus musculus [2]): 60%
inhibition (MPM [3]): Dose-dependent effect
inhibition (MPM [4]): Active
IC50 (RAW264.7 [5]): 2680 nM
inhibition (RAW264.7 [5]): Dose-dependent effect
inhibition (MPM [6]): Dose-dependent effect
inhibition at 10 µM (RAW264.7 [1]): 98%
inhibition (MPM [11]): Active
Activity (RAW264.7 [7]): Non-toxic
Activity (Mus musculus [8]): Toxic
inhibition (MPM [9]): Active

SMILES: COc1cc(/C=C/C(=O)CC(=O)/C=C/c2ccc(O)c(OC)c2)ccc1O
inhibition (MPM [11]): Active

SMILES: O=C1/C(=C/c2ccccc2F)CNC/C1=C\c1ccccc1F
inhibition (RAW264.7 [1]): Active
